Source: PubChem (several laboratories)
JNK3 blocker – JNK3 kinase activity inhibitors, primary screen, biochemical, human, purified enzyme | hit rate 0.61% among 60,000 | HTS | AID 746, 2007 | inhibition, % at 8 µM; in the data active means inhibition above about 17%;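 further: 0% = DMSO and 100% = reference inhibitor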
M1 antag – antagonists of rat M1 muscarinic receptor. CHO-M1 cells, Fluo-4 calcium, ACh EC80 antagonist mode; stronger effect = lower value. B-score at 10 µM. hit rate 3.4% among 64,000. AID 628, 2007;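 active means calcium fluorescence response, raw or row-and-column corrected B-score, differing from the plate sample mean either way at a set confidence level, mostly lower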
Her2 expr inh – inhibitors of Her2 protein expression, primary screen, SKBR-3 cells, AlphaScreen, 66K library; Receptor tyrosine-protein kinase erbB-2 (Homo sapiens), P04626; SKBR-3 HER2 protein level, 18-24 h; stronger effect = lower value; HER2 level % of control, % at 10 µM; hit rate 0.69% among 65,000;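 active means HER2 level under 5% of the carrier-only control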;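 further: 100% = DMSO carrier and 0% = 500 nM PU-H71 HSP90 inhibitor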
M1 agonist – M1 muscarinic receptor agonists, primary screen, CHO-M1 cells, Fluo-4 calcium, agonist mode; B-score at 10 µM; Fluo-4 calcium fluorescence; stronger effect = higher value; hit rate 3% among 64,000; Muscarinic acetylcholine receptor M1;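 active means fluorescence rise, raw or as B-score row- and column-corrected plate score, outside the 99.7% band of its plate's samples, either direction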
BAP1 inh – inhibitors of BAP1 deubiquitinase, primary screen, biochemical, Ub-AMC fluorescence, kinetic; hit rate 0.48% among 72,000; recombinant BAP1, Ub-AMC hydrolysis fluorescence kinetic; stronger effect = lower value; calls only at 20 µM;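 active means activity remaining at or below 50% of control, provided the compound also passes the data quality filters; inactive means the rest, including low values that fail the filters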;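 further: 100% = DMSO wells rate and 0% = substrate alone blank rate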
HEK293 NFkB inh – inhibitors of PMA/ionomycin-induced NF-kB reporter, primary screen, antigen receptor NF-kB inhibitor project, cell-based, HEK-293 luciferase reporter, luminescence; hit rate 0.21% among 62,000; HEK-293 NF-kB luciferase reporter; AID 465, 2006; inhibition, % at 3 µM;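 active means inhibition above the mean of all tested compounds plus 3 SD, cut at about 40% in these data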;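 further: 0% = stimulated DMSO wells and 100% = 10 µM reference inhibitor 5653914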
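System – HEK-293 cells with stable firefly luciferase reporter driven by four HIV NF-kB elements · Doses – one dose, 3 µM · Schedule – 1 h compound pre-incubation, 16 h PMA/ionomycin at 37 °C · Technique – luminescence from luciferase substrate reagent · Measure – percent inhibition normalized per plate to DMSO and reference-inhibitor controls · Replicates – tested once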
* hit, by the source's call; i = inactive; · = no result shown. An excerpt weighted towards active compounds, which were near 6.6% of everything screened.

SMILES | JNK3 blocker | M1 antag | Her2 expr inh | M1 agonist | BAP1 inh | HEK293 NFkB inh
CC1CCN(CCNC(=O)c2ccc3c(=O)n(CCc4ccccc4)c(=O)[nH]c3c2)CC1 | · | 0.17 | 96 | -2* | · | 11
CCSc1nc2sc3c(c2c(=O)n1C1CCCCC1)CCN(C)C3 | 6 | -2.3* | 81 | -0.89 | i | ·
COc1ccc(OC)c(C(=O)c2coc3ccc(O)cc23)c1 | 18* | 0.027 | 68 | -0.05 | i | 9
CC1=C(C(=O)OCC(C)C)C(c2ccc(Br)cc2)NC(=O)N1 (configuration not stated) | · | · | · | · | i | ·
COc1cc(N2CCCC2)c(OC)cc1/C=c1/sc2nc3ccccc3n2c1=O | -4 | 0.27 | 118 | 13* | · | ·
CC12CCC(=O)N1c1ccccc1C(=O)N2c1ccccc1 (configuration not stated) | -7 | 2.3* | · | 1.1 | i | 9
O=c1cc(-c2ccccc2)[nH]c2nc3ccccc3n12 | 19* | 0.3 | 75 | 0.45 | · | -10
c1csc(-c2cnc3ccccc3n2)c1 | 25* | -0.073 | 40 | 0.12 | i | -23
CCOC(=O)c1cc(-c2ccco2)nc2c1c(C)nn2CCC#N | -4 | 1.1* | 90 | 0.37 | i | 6
O=C1c2ccc(Br)cc2C(=O)N1c1ccc2c(c1)oc1ccccc12 | · | · | · | · | i | ·
Cc1ccccc1OCCSc1nc2ccccc2c(=O)[nH]1 | · | · | · | · | i | ·
CCOc1ccc(-c2cn(CCC#N)cn2)cc1 | 1 | 2.1* | 95 | 1.1 | i | 11
CCOC(=O)C(Cc1c(F)cccc1F)(NC(C)=O)C(=O)OCC | -1 | 1.1 | 77 | 0.42 | i | -2
Cc1noc(C)c1CSc1ccc2ccccc2n1 | 7 | 1.3 | 50 | -0.39 | i | 15
CCOC(=O)Cc1csc(NS(=O)(=O)Cc2ccccc2)n1 | -2 | 2.6* | 94 | -0.25 | i | 5
O=C(c1ccccc1)c1nc[nH]c1C(=O)Nc1ccccn1 | 18* | -0.42 | 73 | 0.64 | i | -4
O=C(Cc1cccs1)Nc1nnc(CCc2ccccc2)s1 | 0 | 0.3 | 96 | 0.47 | · | -10
CCCCCOc1ccc(NS(C)(=O)=O)cc1 | 4 | -0.27 | 113 | 0.36 | i | -3
Cc1cc(-n2c(C)cc(C(=O)CSc3nnnn3-c3ccc(Cl)cc3)c2C)no1 | 2 | -0.14 | -7.5* | 1.4 | i | 9
CCOc1nc(OCC)nc(N2CCC(C)CC2)n1 | -4 | 0.3 | 130 | -0.81 | i | 6
COc1ccc(NCc2nnc(SCC(=O)c3ccc(OC)cc3)n2C)cc1 | -19 | -0.43 | -43* | -0.94 | i | 22
Cc1cc2nnc(SC(C)C#N)n2c2ccccc12 (configuration not stated) | 2 | -0.18 | -28* | -0.77 | i | -1
CCOC(=O)CSc1nc2c(sc3ccccc32)c(=O)n1CCCN1CCOCC1 | 24* | · | 94 | · | i | 12
CC(C)(C)n1nc2c(c1NC(=O)c1ccc3ccccc3c1)CSC2 | · | · | · | · | i | ·
COC(=O)c1ccccc1NS(=O)(=O)c1cccc2c1C(=O)c1ccccc1C2=O | · | · | · | · | i | ·
SMILES | JNK3 blocker | M1 antag | Her2 expr inh | M1 agonist | BAP1 inh | HEK293 NFkB inh
CCCCNc1cc(=O)n(C)c(=O)[nH]1 | -8 | 0.73* | 103 | 0.25 | i | 3
Cc1nc2ccc(NC(=O)c3ccc(S(=O)(=O)N4CCOCC4)cc3)cc2s1 | · | 0.48 | · | -0.71 | · | ·
O=C1OC(=NC2CCCCC2)c2cccc3cccc1c23 | · | · | · | · | i | ·
Cn1c(=O)c2c(SCc3ccccn3)nc(C3CC3)nc2n(C)c1=O | 0 | -0.27 | 68 | 0.17 | i | 10
O=C(c1cccc(F)c1)N1CCCC(C(=O)N2CCCC2)C1 (configuration not stated) | 35* | 0.59 | 94 | 0.36 | i | 22
c1ccc2c(c1)C(=NCC1CCCO1)NC2=NCC1CCCO1 (configuration not stated) | -2 | 0.61 | 76 | 0.32 | i | 12
CCOC(=O)c1c(NC(=O)CSc2nnc(-c3cccnc3)o2)sc(C)c1C | -3 | -0.039 | 105 | 0.052 | i | 21
Cn1nc(C(=O)Nc2c(-c3ccccc3)nc3sccn23)c2ccccc2c1=O | 0 | 1.1 | 1.1* | 0.39 | i | 14
COc1ccc(C(C(=O)NC2CCCCC2)N2CCC3(CC2)OCCO3)cc1 (configuration not stated) | · | 0.027 | 109 | -0.011 | i | 23
Cc1ccc(N2C(=O)[C@@H]3Cc4ccccc4CN3C2=O)cc1 | -5 | 0.031 | 106 | -0.68 | i | 13
COc1cc2nc(NCCN3CCOCC3)n3nc(-c4ccccc4)nc3c2cc1OC | 1 | -1.7 | 35 | -0.56 | i | 4
Cc1nn(C(C)C(=O)O)c(=O)c2c1sc1ccccc12 (configuration not stated) | 21* | -0.44 | 86 | 0.51 | i | 7
CCOC(=O)CC(=O)CSc1ncnc2sc3c(c12)CCCC3 | · | · | · | · | i | ·
Cc1ccc(C2CC(c3ccccc3OC(F)F)Nc3ncnn32)cc1 (configuration not stated) | 0 | 1.3* | 94 | 0.84 | i | 6
CCCOc1ccccc1C1CC(=O)Nc2cc3c(cc21)OCCO3 (configuration not stated) | -2 | -0.08 | 42 | -0.7 | i | 47*
CCc1ccc(C2C3=C(CC(C)(C)CC3=O)Nc3c2c(=O)[nH]c2nc(C)nn32)cc1 (configuration not stated) | 10 | -0.53 | 94 | -1.1 | · | 10
CC(C)CCNC(=O)Cn1c(NCCC(C)C)nc2c1c(=O)n(C)c(=O)n2C | 6 | 1.3* | 97 | -1.3 | i | 10
CC(=O)Nc1cccc(-c2nc3ccccc3c(=O)o2)c1 | 18* | -0.53 | 65 | -0.26 | i | 10
CCOc1ccccc1NC(=O)COc1ccc(C(C)(C)C)cc1 | · | · | · | · | i | ·
CC1=C(C(=O)OC2CCCC(C)C2)C(c2ccc(O)c([N+](=O)[O-])c2)NC(=O)N1 (configuration not stated) | · | · | · | · | i | ·
CC1CCN(c2nc3ccccc3nc2C(C#N)C(=O)OC2CCCCC2)CC1 (configuration not stated) | 1 | 1.5* | 108 | 3.2 | · | 10
